Key:
Format in all cases: ADME
[1] = target: T1, Cytochrome P450 4F2 (Homo sapiens, UniProt P78329); assay: (§1) Drug level assessed as recombinant human CYP4F2 expressed in insect cell microsomes-mediated compound formation by measuring compound retention time treated with BSA bound d6-alpha-tocopheryl quinone at 10 uM preincubated for 10 mins followed by NADPH addition measured after 20 mins in presence of recombinant human CYP reductase and cytochrome b5 by LS-MS analysis; details: recombinant enzyme
T1 sequence (P78329 whole entry): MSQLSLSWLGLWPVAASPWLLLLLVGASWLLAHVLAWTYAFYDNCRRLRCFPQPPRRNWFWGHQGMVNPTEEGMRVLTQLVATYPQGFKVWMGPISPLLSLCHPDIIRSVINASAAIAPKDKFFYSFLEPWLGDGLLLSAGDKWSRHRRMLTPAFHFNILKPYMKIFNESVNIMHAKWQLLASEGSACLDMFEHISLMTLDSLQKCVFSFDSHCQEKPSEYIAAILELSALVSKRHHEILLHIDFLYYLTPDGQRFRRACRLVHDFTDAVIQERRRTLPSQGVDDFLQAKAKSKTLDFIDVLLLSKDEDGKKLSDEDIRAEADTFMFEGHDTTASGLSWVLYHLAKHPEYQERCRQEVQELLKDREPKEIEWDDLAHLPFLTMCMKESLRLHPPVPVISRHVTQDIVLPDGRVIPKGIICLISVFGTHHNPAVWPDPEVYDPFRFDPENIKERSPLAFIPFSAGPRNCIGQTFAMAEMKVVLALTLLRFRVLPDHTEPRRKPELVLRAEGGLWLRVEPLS
Summary of the method: (§2)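 Insect cell microsomes co-expressing recombinant human CYP4F2, cytochrome b5 and NADPH P450 reductase (100 pmol CYP/mL) in 100 mM KH2PO4 pH 7.2 with d6-αTQ–BSA complex (10 μM). Preincubated 10 min at 37 °C, then NADPH added to 1 mM final; 20 min at 37 °C, then chilled on ice. Internal standard d0-ω-hydroxy-αTQ added, extracted with ethyl acetate then hexanes:MTBE. Products identified by reversed-phase C18 LC-MS retention time and mass spectra.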

[2] = target: T1, Cytochrome P450 4F2; assay: Drug level in human liver microsomes treated with BSA bound d6-alpha-tocopheryl quinone assessed as CYP4F2-mediated compound formation at 4.4 mM preincubated for 10 mins followed by NADPH addition measured after 20 mins by LS-MS analysis
Summary of the method: (§3)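 Pooled human liver microsomes (20 mg/ml protein) in 100 mM KH2PO4 pH 7.2. d6-αTQ–BSA complex added from a 4.4 mM stock. Preincubated 10 min at 37 °C, then NADPH added to 1 mM final (NAD at 1 mM if used); 20 min at 37 °C, then chilled on ice. d0-ω-hydroxy-αTQ added as internal standard, extracted with ethyl acetate then hexanes:MTBE. Read-out by positive-ion C18 LC-MS.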

[3] = target: T1, Cytochrome P450 4F2; assay: as §1, with “formation” for “formation by measuring compound retention time”; details: recombinant enzyme; summary of the method: as §2
[4] = target: T1, Cytochrome P450 4F2; assay: Drug level in human liver microsomes treated with BSA bound d6-alpha-tocopheryl quinone assessed as CYP4F2-mediated compound formation by measuring compound retention time at 4.4 mM preincubated for 10 mins followed by NADPH addition measured after 20 mins by LS-MS analysis; summary of the method: as §3

Retention_time [1] [min] | Drug metabolism [2] | Drug metabolism [3] | Retention_time [4] [min] | Structure (SMILES)
8.8 | Metabolite_Detected | Metabolite_Detected | 8.8 | [2H]C([2H])([2H])C1=C(C)C(=O)C(CC[C@](C)(O)CCC[C@H](C)CCC[C@H](C)CCCC(C)CO)=C(C([2H])([2H])[2H])C1=O (stereo not given in full)
7.42 | Metabolite_Detected | Metabolite_Detected | 7.1 | [2H]C([2H])([2H])C1=C(C)C(=O)C(CC[C@](C)(O)CCC[C@H](C)CCC[C@H](C)CCCC(C)C(=O)O)=C(C([2H])([2H])[2H])C1=O (stereo not given in full)

Structure (SMILES) | Retention_time [1] [min] | Drug metabolism [2] | Drug metabolism [3] | Retention_time [4] [min]
[2H]C([2H])([2H])C1=C(C)C(=O)C(CC[C@](C)(O)CCC[C@H](C)CCC[C@H](C)CCCC(C)C)=C(C([2H])([2H])[2H])C1=O |  | Metabolite_Detected |  | 11.87
